Assay results published in ChEMBL document CHEMBL1153436, “2-Pyridyl P1'-substituted symmetry-based human immunodeficiency virus protease inhibitors (A-792611 and A-790742) with potential for convenient dosing and reduced side effects” (J Med Chem, 2009).

Tests used:
[1] = tested on: Human immunodeficiency virus 1; experiment: Antiviral activity against wild-type HIV1 pNL4-3 infected in human MT4 cells after 5 days by MTT assay in presence of 50% human serum; assay type: functional, organism-based; conditions: Human immunodeficiency virus 1, MT4, 120 h
[2] = tested on: Human immunodeficiency virus 1; experiment: Antiviral activity against HIV1 bearing protease gene with A17 mutation infected in human MT4 cells after 5 days by MTT assay; assay type: functional, organism-based; conditions: Human immunodeficiency virus 1, MT4, 120 h
Outline: (§1)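 HIV-1 A17 mutant clone carrying protease mutations L10F, V32I, M46I, I47V, Q58E and I84V, generated by in vitro serial passage under LPV/RTV. EC50 was determined in MT-4 cells. Wild-type reference strain was HIV-1 pNL4-3.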

[3] = tested on: Human immunodeficiency virus 1; experiment: Antiviral activity against wild-type HIV1 pNL4-3 infected in human MT4 cells after 5 days by MTT assay; assay type: functional, organism-based; conditions: Human immunodeficiency virus 1, MT4, 120 h
[4] = tested on: Human immunodeficiency virus 1; experiment: Fold resistance, ratio of EC50 for HIV1 bearing protease gene with A17 mutation to EC50 for wild-type HIV1 pNL4-3; assay type: functional; outline: as §1
[5] = Clearance in Sprague-Dawley rat at 5 mg/kg, iv; assay type: ADME, organism-based; parameters: dose 5 mg/kg, route intravenous; conditions: in vivo
Outline: (§2)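 Male Sprague-Dawley-derived rats (n = 3) dosed iv or by oral gavage with 5 mg/mL solutions in 5% dextrose containing 20% ethanol, 30% propylene glycol and methanesulfonic acid equivalents. Plasma was sampled at 10 time points over 8 h, extracted into ethyl acetate/hexane and analysed by reversed-phase HPLC with internal standard. AUC in µg·h/mL.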

[6] = AUC in Sprague-Dawley rat at 5 mg/kg, po; assay type: ADME, organism-based; parameters: dose 5 mg/kg, route oral; conditions: plasma; outline: as §2
[7] = Oral bioavailability in Sprague-Dawley rat at 5 mg/kg; assay type: ADME, organism-based; conditions: in vivo; outline: as §2
[8] = Half life in Sprague-Dawley rat at 5 mg/kg, iv; assay type: ADME, organism-based; parameters: dose 5 mg/kg, route intravenous; conditions: in vivo; outline: as §2
[9] = AUC in Sprague-Dawley rat at 5 mg/kg, po in presence of ritonavir; assay type: ADME, organism-based; parameters: dose 5 mg/kg, route oral; conditions: plasma; outline: as §2

| Structure (SMILES) | EC50 [1] | EC50 [2] | EC50 [3] | Ratio EC50 [4] | clearance [5] | AUC [6] | bioavailability [7] | half-life [8] | AUC [9] |
| --- | --- | --- | --- | --- | --- | --- | --- | --- | --- |
| COC(=O)N[C@H](C(=O)N[C@@H](Cc1ccc(-c2ccccn2)cc1)C[C@H](O)[C@H](Cc1ccccc1)NC(=O)[C@@H](N1CCN(Cc2ccccc2F)C1=O)C(C)(C)C)C(C)(C)C | 36 nM | 88 nM | 11 nM | – | – | – | – | – | – |
| COC(=O)N[C@H](C(=O)N[C@@H](Cc1ccc(-c2ccccn2)cc1)C[C@H](O)[C@H](Cc1ccccc1)NC(=O)[C@@H](N1CCN(Cc2cccc(F)c2)C1=O)C(C)(C)C)C(C)(C)C | 28 nM | 38 nM | 4 nM | 9 | – | – | – | – | – |
| COC(=O)N[C@H](C(=O)N[C@@H](Cc1ccc(-c2ccccn2)cc1)C[C@H](O)[C@H](Cc1ccccc1)NC(=O)[C@@H](N1CCN(Cc2ccc(F)cc2)C1=O)C(C)(C)C)C(C)(C)C | 33 nM | 42 nM | 6 nM | 7 | – | – | – | – | – |
| COC(=O)N[C@H](C(=O)N[C@@H](Cc1ccc(-c2ccccn2)cc1)[C@@H](O)C[C@H](Cc1ccccc1)NC(=O)[C@@H](N1CCN(Cc2ccnc3ccccc23)C1=O)C(C)(C)C)C(C)(C)C | 15 nM | 1 nM | 2 nM | <1 | 33.3 mL/min/kg | 50 ng·h/mL | 1.1% | 24 min | 3300 ng·h/mL |
| COC(=O)N[C@H](C(=O)N[C@H](Cc1ccc(-c2ccccn2)cc1)C[C@H](O)[C@H](Cc1ccccc1)NC(=O)[C@@H](N1CCN(Cc2ccnc3ccccc23)C1=O)C(C)(C)C)C(C)(C)C | 21 nM | 8 nM | 5 nM | 2 | 41.7 mL/min/kg | – | 0% | 36 min | 9200 ng·h/mL |
| COC(=O)N[C@H](C(=O)N[C@@H](Cc1ccc(-c2ccccn2)cc1)C[C@H](O)[C@H](Cc1ccccc1)NC(=O)[C@@H](N1CCN(Cc2ccnc3ccccc23)C1=O)C(C)(C)C)C(C)(C)C | 19 nM | 2 nM | 4 nM | <1 | 30 mL/min/kg | 20 ng·h/mL | 0.6% | 66 min | 2860 ng·h/mL |
| COC(=O)N[C@H](C(=O)N[C@@H](Cc1ccc(-c2ccccn2)cc1)[C@@H](O)C[C@H](Cc1ccccc1)NC(=O)[C@@H](N1CCN(Cc2cccc(C(C)(C)O)n2)C1=O)C(C)(C)C)C(C)(C)C | 19 nM | 2 nM | 4 nM | <1 | 16.7 mL/min/kg | 880 ng·h/mL | 17% | 54 min | 1820 ng·h/mL |
| COC(=O)N[C@H](C(=O)N[C@@H](Cc1ccc(-c2ccccn2)cc1)[C@@H](O)C[C@H](Cc1ccccc1)NC(=O)[C@@H](N1CCN(Cc2csc(C)n2)C1=O)C(C)(C)C)C(C)(C)C | 34 nM | 2 nM | 3 nM | <1 | 31.7 mL/min/kg | 320 ng·h/mL | 11.2% | 30 min | 8400 ng·h/mL |
| COC(=O)N[C@H](C(=O)N[C@H](Cc1ccc(-c2ccccn2)cc1)C[C@H](O)[C@H](Cc1ccccc1)NC(=O)[C@@H](N1CCN(Cc2cccc(C(C)C)n2)C1=O)C(C)(C)C)C(C)(C)C | 105 nM | 66 nM | 15 nM | 4 | – | – | – | – | – |
| COC(=O)N[C@H](C(=O)N[C@@H](Cc1ccc(-c2ccccn2)cc1)[C@@H](O)C[C@H](Cc1ccccc1)NC(=O)[C@@H](N1CCN(Cc2nc3ccccc3n2C)C1=O)C(C)(C)C)C(C)(C)C | 82 nM | 3 nM | 7 nM | <1 | – | – | – | – | – |
| COC(=O)N[C@H](C(=O)N[C@@H](Cc1ccc(-c2ccccn2)cc1)C[C@H](O)[C@H](Cc1ccccc1)NC(=O)[C@@H](N1CCN(Cc2cccc(C(C)(C)O)n2)C1=O)C(C)(C)C)C(C)(C)C | 53 nM | 4 nM | 6 nM | – | 23.3 mL/min/kg | 200 ng·h/mL | 5.7% | 60 min | 830 ng·h/mL |
| COC(=O)N[C@H](C(=O)N[C@@H](Cc1ccc(-c2ccccn2)cc1)C[C@H](O)[C@H](Cc1ccccc1)NC(=O)[C@@H](N1CCN(Cc2ccccc2C)C1=O)C(C)(C)C)C(C)(C)C | 30 nM | 72 nM | 10 nM | 7 | – | – | – | – | – |
| COC(=O)N[C@H](C(=O)N[C@H](Cc1ccc(-c2ccccn2)cc1)C[C@H](O)[C@H](Cc1ccccc1)NC(=O)[C@@H](N1CCN(Cc2ccccc2)C1=O)C(C)(C)C)C(C)(C)C | 43 nM | 37 nM | 11 nM | 3 | – | – | – | – | – |
| COC(=O)N[C@H](C(=O)N[C@H](Cc1ccc(-c2ccccn2)cc1)C[C@H](O)[C@H](Cc1ccccc1)NC(=O)[C@@H](N1CCN(Cc2nc3ccccc3n2C)C1=O)C(C)(C)C)C(C)(C)C | 33 nM | 20 nM | 3 nM | 7 | 54 mL/min/kg | – | 0.1% | 42 min | 1170 ng·h/mL |
